Assay outcomes (PubChem BioAssay)
Hits are enriched below; roughly 1.9% of the tested compounds scored in any of these assays.
Runt-CBFb FRET – inhibitors of human RUNX1 Runt domain binding to CBFb | Q01196+Q13951 | Cerulean-Runt/Venus-CBFb FRET ratio 530/480, 1 h | inhibition, % at 20 µM | 0.46% of 220,000 active | AID 1496;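 active = inhibition over about 50% at 20 µM in the single-dose screen, limit read from the data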;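 also: 0% = DMSO wells and 100% = excess unlabeled CBFb competitor control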
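Doses: 20 µM compound in 1% DMSO | Material: Cerulean-labeled Runt domain protein | Amount: Each fluorescent fusion protein 100 nM | Schedule: Two 1 h room-temperature incubations shielded from light | Measured by: FRET fluorescence | Evaluation: Loss of energy transfer signal | Controls: Unlabeled CBFb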
HDAC3 inhib – inhibitors of human histone deacetylase 3; recombinant HDAC3, fluorogenic peptide/trypsin coupled, fluorescence; AID 2718; 0.15% of 320,000 active; inhibition, % at 8.3 µM; O15379; in the data active = inhibition above about 26%, passing the limit was not always enough; inconclusive = no clear call, values can overlap the other calls
Target sequence (O15379 whole entry, looked up): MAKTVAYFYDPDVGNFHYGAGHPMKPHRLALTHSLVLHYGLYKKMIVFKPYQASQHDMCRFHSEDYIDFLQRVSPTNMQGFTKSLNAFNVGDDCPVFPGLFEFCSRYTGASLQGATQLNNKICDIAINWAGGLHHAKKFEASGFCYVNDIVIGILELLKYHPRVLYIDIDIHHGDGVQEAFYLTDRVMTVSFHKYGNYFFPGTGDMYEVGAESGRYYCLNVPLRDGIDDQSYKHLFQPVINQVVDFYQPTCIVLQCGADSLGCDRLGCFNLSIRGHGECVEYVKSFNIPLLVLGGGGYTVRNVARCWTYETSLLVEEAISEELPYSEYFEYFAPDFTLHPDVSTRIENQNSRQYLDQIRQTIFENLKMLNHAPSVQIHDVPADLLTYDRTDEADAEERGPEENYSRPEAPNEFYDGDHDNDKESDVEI
Runt-SMMHC FRET – inhibitors of human RUNX1 Runt domain binding to CBFb-SMMHC; inhibition, % at 20 µM; Q01196+Q13951; Cerulean-Runt/Venus-CBFb-SMMHC FRET ratio 530/480, 1 h; 0.74% of 220,000 active;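 active = mean inhibition across duplicate retests at 20 µM reaching about 50%, limit read from the data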;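 also: 0% = DMSO wells and 100% = wells with excess untagged CBFb-SMMHC; inhibitors lower the FRET ratio by blocking Runt binding to CBFb-SMMHC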
CaV13 ICDI inh – Disruptors of the CACNA1D IQ motif to Ca2+-dependent inactivation inhibitor domain association, primary screening, Förster resonance energy transfer in intact living … | HEK cells, CFP/YFP FRET ICDI-IQ, plate reader, 10 min; percent FRET-ratio fall versus neutral wells | inhibition, % at 12.3 µM | 0.098% of 340,000 active | AID 743397;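 active = mean replicate inhibition of at least 30% and at least 1% of replicates passing that level; inconclusive = only one of the two criteria is met; inactive = neither criterion is met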;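 also: 0% = median of the neutral control wells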
LANA-H2A inh – blocks KSHV LANA binding to histone H2A/H2B; AID 2629; cell-free LANA-H2A/H2B peptide, fluorescence polarization; Q9QR71; 0.6% of 320,000 active; inhibition, % (no concentration beside the values); in the data active = inhibition mostly above about 10%, no sharp cut-off; inactive = mostly below about 6.7%
RanGTP-Impb inh – inhibitors of RanGTP-importin-beta interaction, primary screen, biochemical, FRET, CFP-Ran, YFP-importin-beta, homogeneous | cell-free CFP-Ran/YFP-importin-beta FRET ratio | inhibition, % (concentration not given with the values) | 1.1% of 300,000 active | AID 2216;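 active = more than half of the replicate wells show a fall in the fluorescence ratio signal beyond about 16%, limit read from the data, passing the limit was not always enough; inconclusive = exactly half of the replicate wells pass the set limit; inactive = fewer than half of replicates pass the limit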;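 also: 0% = DMSO wells and 100% = Ran loaded with GDP instead of GTP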
Numbers without * were called inactive.

Screening C=CCC[C@@H](Cc1ccc(F)cc1)C(=O)OC[C@@H]1CCCN1C(=O)[C@@H](CC=C)CC(=O)N[C@@H](CO)Cc1ccccc1 returned HDAC3 inhib 35.1*, CaV13 ICDI inh -11.4 and LANA-H2A inh 0.2.
For COc1ccc(/C=C/C(=O)c2ccc(Cl)cc2)c(OC)c1 the results were Runt-CBFb FRET -2.1, HDAC3 inhib -2.3, Runt-SMMHC FRET -5.5, CaV13 ICDI inh -9.8, LANA-H2A inh 0.8 and RanGTP-Impb inh 20.5*.
Screening CCC(=O)N1N=C(c2cccs2)CC1c1ccc(OC)cc1 (stereo not given) returned HDAC3 inhib -7.2, CaV13 ICDI inh -1.0, LANA-H2A inh 1.2 and RanGTP-Impb inh -0.2.
Cc1cc(-n2c(C)cc(C(=O)CSc3ncnc4ccccc34)c2C)no1 was read as Runt-CBFb FRET 33.5, HDAC3 inhib 6.6, Runt-SMMHC FRET 110.4*, CaV13 ICDI inh -4.1, LANA-H2A inh 3.0 and RanGTP-Impb inh 0.1.
Screening O=C(CSc1nc2ccccc2c(=O)n1-c1ccccc1F)NC1CCS(=O)(=O)C1 (stereo not given) returned HDAC3 inhib 23.6, CaV13 ICDI inh -16.1 and LANA-H2A inh 123.9*.
For CCOc1ccc(C2C(C#N)=C(N)SC(N)=C2C#N)c(OCC)c1 the results were Runt-CBFb FRET 15.2, HDAC3 inhib 1.3, Runt-SMMHC FRET 31.7, LANA-H2A inh -14.2 and RanGTP-Impb inh 18.9*.
For Cc1ccc(CNC(=O)/C(C#N)=C\c2ccc(N(C)C)cc2)cc1 the results were Runt-CBFb FRET 12.4, HDAC3 inhib -0.1, Runt-SMMHC FRET 61.3*, LANA-H2A inh -2.7 and RanGTP-Impb inh 71.5*.
For O=C(CCSc1ccccc1)Nc1nc2c(s1)CCCC2 the results were Runt-CBFb FRET 0.8, HDAC3 inhib 1.9, Runt-SMMHC FRET -2.5, CaV13 ICDI inh -8.0, LANA-H2A inh -0.4 and RanGTP-Impb inh -9.1.
CCOC(=O)c1nc2ccc(C)cc2c2c1C1CC(c3c(Cl)cccc31)N2C(=O)OCc1ccccc1 (stereo not given) was read as CaV13 ICDI inh -6.0.
For Cc1ccccc1NC(=O)Cc1nc(COC(=O)Cc2cccc(C(F)(F)F)c2)cs1 the results were CaV13 ICDI inh -8.9.
Screening CC(=O)Nc1ccc(C(=O)NC2CCCC2)cc1 returned Runt-CBFb FRET 0.0, HDAC3 inhib -3.4, Runt-SMMHC FRET -2.0, CaV13 ICDI inh -4.4 and LANA-H2A inh -1.2.
For CCCCCOC(=O)c1c(N)n(CCOC)c2nc3ccccc3nc12 the results were Runt-CBFb FRET 36.3, HDAC3 inhib -5.7, Runt-SMMHC FRET 114.5*, CaV13 ICDI inh -3.8, LANA-H2A inh -4.7 and RanGTP-Impb inh 6.0.
`CCOC(=O)c1c(-c2ccc(C)s2)csc1N` gave Runt-CBFb FRET 9.9, HDAC3 inhib -1.2, Runt-SMMHC FRET -2.2, CaV13 ICDI inh 3.4, LANA-H2A inh -2.1 and RanGTP-Impb inh 24.4*.
`CC(NC(=O)c1ccc(NC(=O)c2ccco2)cc1)c1ccccc1` (stereo not given) gave CaV13 ICDI inh -2.6, LANA-H2A inh 3.1 and RanGTP-Impb inh 0.3.
Screening Cc1c(CC(=O)N2CCN(C(=O)C3COc4ccccc4O3)CC2)c(=O)oc2cc(O)cc(O)c12 (stereo not given) returned HDAC3 inhib -9.2, CaV13 ICDI inh -7.1, LANA-H2A inh -1.0 and RanGTP-Impb inh 5.3.
Screening N#Cc1ccc(Oc2cccc3cccnc23)c([N+](=O)[O-])c1 returned HDAC3 inhib 2.6, CaV13 ICDI inh -2.7, LANA-H2A inh -10.6 and RanGTP-Impb inh 34.8*.
Screening O=C(CSc1ccc(Cl)cc1)N1CCN(c2ccc(Cl)cc2[N+](=O)[O-])CC1 returned Runt-CBFb FRET -0.6, HDAC3 inhib 1.5, Runt-SMMHC FRET 0.0, CaV13 ICDI inh -6.8, LANA-H2A inh -0.3 and RanGTP-Impb inh 1.7.
